A short description of this data set: Toxicity liver stage against HepG2, at 10uM. On the set-up: test concentration 10 uM, cell line HepG2-A16-CD81EGFP. Format: cell-based. To be noted: human, HepG2-A16-CD81EGFP cells; read-out: INHIBITION
The essentials:
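Uninfected HepG2-A16-CD81EGFP cells, 3 × 10^3 per well, 1536-well, plated on prespotted compound at 10 μM final, parasite-free screening media added to match infected plates; puromycin 10 μM positive, DMSO 0.5% negative; run in parallel with 48 h PbLuc assay at 37 °C, 5% CO2; viability by CellTiter-Glo luminescence, normalized to controls.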

With `CCN1CCN(c2ccc(NC(C)c3nc(C(C)C)no3)c(C)c2)CC1` (stereo unspecified), the cytotoxicity at 10 µM was -10%.

As for `CC(=O)Nc1ccc(C(=O)N2CCOc3nc(C)ccc32)cc1`, the cytotoxicity at 10 µM worked out at 2.81%. As for `COc1cc(OC)nc(N2CCCC(c3nccn3CCN(C)C)C2)n1` (stereo unspecified), the cytotoxicity at 10 µM was determined as 5.12%. Turning to `Clc1ccc(CN2CCCC(Cn3cncn3)C2)c2ncccc12` (stereo unspecified), the cytotoxicity at 10 µM was -13.7%. For `Clc1snnc1CN1CCN(c2nccs2)CC1`, the cytotoxicity at 10 µM was -43.9%. For `O=C(c1cccc(F)c1)N1CCCC1c1ncc2c(n1)CCNC2` (stereo unspecified), the cytotoxicity at 10 µM was -12.2%. As to `COc1c(C(=O)N2CCNC(=O)C2)cnc2c1c(C)nn2C`, the cytotoxicity at 10 µM stood at 6.26%. For the compound `Cc1nc(C)n(C2CCCN(C(=O)c3cccnc3NC(C)C)C2)n1` (stereo unspecified), the cytotoxicity at 10 µM was -2.28%. As to `CN(C)Cc1ccnc(C2CCCN2Cc2ccncc2)n1` (stereo unspecified), the cytotoxicity at 10 µM came to 1.36%. For `CN(Cc1nnnn1C1CC1)CC1COc2ccccc2O1` (stereo unspecified) the value was -5.79%; for `O[C@@]1(CNCCCNc2cccnc2)CCCN2CCCC[C@@H]21`, -3%. Consider `CC(C)C(c1cccnc1)N(C)C(=O)Cc1ccc(O)cc1` (stereo unspecified), for which the cytotoxicity at 10 µM was -1.03%.

Regarding `CC(C)c1cc(C(=O)N2CCCC2c2nc(-c3ccccc3)no2)[nH]n1` (stereo unspecified), the cytotoxicity at 10 µM is -4.5%. Regarding `CN(C)S(=O)(=O)c1ccc(CN2CCC(C(N)=O)CC2)o1`, the cytotoxicity at 10 µM amounted to 0.214%. `Cc1cc(NCCc2nnc(N)s2)nc(-c2ccccc2)n1`: the cytotoxicity at 10 µM came to 6.9%. Take `Nc1cc(-c2nccnc2N2CCCC2)c2cc[nH]c2n1`: the cytotoxicity at 10 µM amounted to 13.6%. In the case of `NC(=O)C1(CNC(=O)CCc2ccc(Cl)s2)CCOCC1`, the cytotoxicity at 10 µM amounted to 9.09%. For `CC(C)Cc1noc(CN(C)c2cc(C(C)C)nc3ccnn23)n1`, the cytotoxicity at 10 µM is -7.55%. For `CCCc1nc(CN(CC)Cc2ccc(O)c(C(=O)O)c2)no1`, the cytotoxicity at 10 µM was -6.33%. For `Cn1cc(CNCC2(O)CCCCC2)c(-c2cccnc2)n1`, the cytotoxicity at 10 µM turned out to be 14.9%. With `CCN(Cc1ccoc1)C(=O)c1ccc(C)c(S(N)(=O)=O)c1`, the cytotoxicity at 10 µM is -4.63%. Turning to `COc1ccc(S(=O)(=O)C(F)(F)F)cc1NC(=O)CSC`, the cytotoxicity at 10 µM is 10.9%. Turning to `CCS(=O)(=O)N[C@@H]1CN(Cc2cc(C)on2)C[C@@H]2CCCO[C@@H]21`, the cytotoxicity at 10 µM was -6.01%. As for `CNC(=O)C1CCCCN1C(=O)c1csc(-c2ccccc2)n1` (stereo unspecified), the figure is 2%; as for `Cc1ccc(-c2cc(C(=O)NCCCc3csc(N)n3)[nH]n2)o1`, 79.5%. Take `Cn1cccc1CN1CCC2(CC1)CN(c1ncccn1)CCO2`: the cytotoxicity at 10 µM was -4%. As for `COCCCNc1nccc(-c2c[nH][nH]c2=O)n1`, the cytotoxicity at 10 µM amounted to 7.46%. As to `Cn1ncc2c(=O)[nH]c(CN3CCCC3c3ccccc3Cl)nc21` (stereo unspecified), the cytotoxicity at 10 µM is -4.8%. Take `CN(C(=O)c1cccn1C)C1CCC(NC(=O)OC(C)(C)C)CC1` (stereo unspecified): the cytotoxicity at 10 µM is -4.18%. As for `COCc1cc(C[C@@H]2CC[C@H](O)[C@@H](CN(CC(C)C)CC(C)C)O2)no1`, the figure is 0.169%; as for `CN(C)CCCNCCC(Cc1ccccc1)C1CCOC(C)(C)C1` (stereo unspecified), -4.08%. On to `CS(=O)(=O)CCC(=O)N1CCC(c2cccc(F)c2)C1` (stereo unspecified), for which the cytotoxicity at 10 µM is 3.71%.

As to `Cn1cc(C2CCCN2C(=O)c2cnc(-c3ccco3)s2)cn1` (stereo unspecified), the cytotoxicity at 10 µM is 3.88%.

In the case of `CN(C)C1COC2(CCN(Cc3nccs3)CC2)C1` (stereo unspecified), the cytotoxicity at 10 µM is 2.02%. For `c1cnc(N2CCCC(c3csc(Nc4cnccn4)n3)C2)nc1` (stereo unspecified) the value was 8.33%; for `c1cncc(OC[C@]23COC[C@H]2CN(Cc2cccs2)C3)c1`, -13%; for `CC(C)C(NC(=O)NCCNc1ccccn1)c1cccs1` (stereo unspecified), -8.13%. As for `COC(=O)C1CCN(C(=O)c2ccc(NS(C)(=O)=O)c(C)c2)CC1`, the cytotoxicity at 10 µM is -1.04%.

Regarding `O=C(NCCn1ccnc1)c1cccc(Br)c1`, the cytotoxicity at 10 µM came out at 9.3%. For `CCCS(=O)(=O)N1CCC2(CC1)CC(N1CCCC1)c1ccccc12` (stereo unspecified), the cytotoxicity at 10 µM is -0.664%. For `N#Cc1ccc(N2CCN(C(=O)c3cc(C4CC4)[nH]n3)CC2)c(F)c1` the value was 1.94%; for `CC(Cn1cccn1)NCc1nc(-c2cccc(Cl)c2)no1` (stereo unspecified), -9.21%; for `CC(C)NC(=O)NCCn1cnc(C2CCCC2)cc1=O`, -0.373%. In the case of `O=C1C[C@@H]2CC[C@H](CN1)N2c1cc(-c2ccccc2F)nc2ccnn12`, the cytotoxicity at 10 µM is 20.4%. For the compound `COCC(NC(=O)c1ccco1)c1cccc(C(F)(F)F)c1` (stereo unspecified), the cytotoxicity at 10 µM was -3.96%. For `CC(NC1CCN(C(=O)C2CCCCC2)CC1)c1nccs1` (stereo unspecified), the cytotoxicity at 10 µM was -4.22%.

Regarding `CCn1ncc2c1C(COC)CN(Cc1nccs1)C2` (stereo unspecified), the cytotoxicity at 10 µM came out at 9.41%.

As for `CCc1nnc2n1CCN(C(=O)c1ccc(-c3ccco3)nc1C)C2`, the cytotoxicity at 10 µM was -7.23%. As for `CCCNc1cc(-c2c[nH]nc2C2CCN(C(=O)C3CCC3)C2)ccn1` (stereo unspecified), the figure is 82%; as for `CS(=O)(=O)NCc1cc2n(n1)CCCN(Cc1cccc(C#N)c1)C2`, -8.33%; as for `Cn1cccc1C(=O)N1CCn2cc(CN3CCCC3)nc2C1`, -72.3%.

As to `O=C1N(c2ccsc2)CCC12CCCN(c1ncc(F)cn1)C2` (stereo unspecified), the cytotoxicity at 10 µM was -105%.

Take `Cc1cnc(N)nc1N1CCN(CCCO)CC1`: the cytotoxicity at 10 µM came to 0.761%. In the case of `COC(=O)N1CC2=CC(C)(C)COc3ccc(OC)c(c32)C1`, the cytotoxicity at 10 µM was 5%. For the compound `Cc1cc(C)c(N(CC(O)CNCc2ccccc2)S(C)(=O)=O)c(C)c1` (stereo unspecified), the cytotoxicity at 10 µM is -12.7%. For `CC(C)n1nc(CN2CCOCC2)c2c1CN(Cc1ccsc1)C2`, the cytotoxicity at 10 µM was -132%. For the compound `CCN1CCOCC2(CCCN(C(=O)c3cccc(O)c3)C2)C1` (stereo unspecified), the cytotoxicity at 10 µM worked out at 0.14%.

Regarding `CCNC(=O)CCC(=O)NC(Cc1ccccc1)c1sccc1C` (stereo unspecified), the cytotoxicity at 10 µM was -6.69%.

`NC(=O)c1cccc(CCNC(=O)N2Cc3ccccc3C2)c1`: the cytotoxicity at 10 µM is -9.86%. Consider `Cn1c(CNCC2CCCN2c2cccnn2)nc2ccccc21` (stereo unspecified), for which the cytotoxicity at 10 µM is -18.2%. With `Cc1nn(C)c(C)c1NC(=O)CN1CCCC1c1noc(C2CC2)n1` (stereo unspecified), the cytotoxicity at 10 µM is -12.1%. Consider `Cc1csc(N2CCCN(CCC(=O)NC(N)=O)CC2)n1`, for which the cytotoxicity at 10 µM is -24.2%. For `Fc1cc(CN2CCOC3(CCOCC3)C2)ccc1OC(F)F`, the cytotoxicity at 10 µM was -11.9%.

As to `CN1CCCCC1c1cncc(N2CCC(O)CC2)n1` (stereo unspecified), the cytotoxicity at 10 µM was 2.54%. Turning to `COC(=O)c1ccc(N2CCC(N(C)c3ccccc3)CC2)nn1`, the cytotoxicity at 10 µM is -4.92%. Turning to `O=C(c1ccnnc1)N1CCC2(CC1)CN(c1ccccn1)CCO2`, the cytotoxicity at 10 µM is -81.5%. As for `CCCn1ncc(-c2ccnc(NC3CC(C)(C)NC(C)(C)C3)n2)c1C`, the cytotoxicity at 10 µM was determined as 4.84%.

Regarding `CCC(CNC(=O)Cc1cc(C)on1)Oc1cccc(F)c1` (stereo unspecified), the cytotoxicity at 10 µM is -48.2%. For `COc1ccc(C(=O)N2CCC(Oc3ccc(C)cc3)(C(=O)O)CC2)o1` the value was 9.68%; for `COc1ccc(CNC(=O)CNc2cc3c(cc2Cl)OCCCO3)cc1`, 3.25%; for `CS(=O)(=O)N1CC[C@H]2O[C@@H](C(=O)NCc3ccco3)CC[C@H]21`, 4.23%. In the case of `CN(C)C(=O)c1nnn(-c2ccc(Br)cc2)n1`, the cytotoxicity at 10 µM was determined as 7.5%. As to `CNC(=O)[C@H]1CCS(=O)(=O)[C@@H]2CN(Cc3ccc(OC)cc3)C[C@H]12`, the cytotoxicity at 10 µM is -10.3%. For `O=C1CC(c2ccc3c(c2)OCO3)c2cn[nH]c2N1` (stereo unspecified), the cytotoxicity at 10 µM amounted to 13.3%. Regarding `CCOc1ccccc1CN(CC)Cc1ccc(S(=O)(=O)NC)cc1`, the cytotoxicity at 10 µM was -0.943%. Regarding `CS(=O)(=O)Cc1nc(CCc2ccccc2)nn1-c1ccccn1`, the cytotoxicity at 10 µM was found to be 3.36%.

On to `CN1CCC/C1=N\S(=O)(=O)c1ccc(NC(=O)c2ccc(Cl)s2)cc1`, for which the cytotoxicity at 10 µM turned out to be 1.55%.

With `CC(=O)N1CCCC1c1nccnc1Nc1ncccn1` (stereo unspecified), the cytotoxicity at 10 µM was -1.2%.

Regarding `Cc1ccccc1-c1noc(CN2CCOC(Cn3cccn3)C2)n1` (stereo unspecified), the cytotoxicity at 10 µM was -5.04%.

As for `CC(C)OCc1ccccc1CNC(=O)C(C)S(=O)(=O)C(C)C` (stereo unspecified), the cytotoxicity at 10 µM was -3.92%. For `Cc1nn(C)c(C)c1C1CCCN1Cc1cn2ccsc2n1` (stereo unspecified) the value was -51.6%; for `CC(=O)NCCNC(=O)CN1CCN(Cc2nccn2C)C(C)C1` (stereo unspecified), -6.73%. Take `Cc1ccc(C(=O)N2CCCc3c(c(=O)n(C)n3C)C2)o1`: the cytotoxicity at 10 µM worked out at 5.92%.

As for `O=c1c(NCc2ccncc2)c(NCC(O)CN2CCOCC2)c1=O` (stereo unspecified), the cytotoxicity at 10 µM was -44%. Take `Cc1nc2ccccc2nc1CN(C)C1CCCN(c2cccnn2)C1` (stereo unspecified): the cytotoxicity at 10 µM was -9.71%. For `COc1ccnc(N2CCN(C(=O)c3cccc(C#N)c3)CC2)n1` the value was -18.2%. As for `CC(C)c1ccc(O)c(C(=O)NCc2cc[nH]n2)c1`, the figure is -1.49%.

As for `Cc1cccc(-c2ccc(C(=O)N3CCN(C4CC4)CC3)c(=O)[nH]2)c1`, the cytotoxicity at 10 µM amounted to 13.2%. For `CN1CCCC1CNC(=O)CCOc1ccc(Cl)cc1` (stereo unspecified), the cytotoxicity at 10 µM is -4.31%. With `c1cc(-c2ccn(CCN3CCCC3)n2)cc(-c2nccs2)c1`, the cytotoxicity at 10 µM was -8.96%. Regarding `CC(C)c1nccn1CCCNC(=O)c1ccc(-c2cccnc2)nc1`, the cytotoxicity at 10 µM is -11.8%. Consider `CCn1nc(C)c(C(C)NC(=O)c2cccc(NCC(=O)O)c2)c1C` (stereo unspecified), for which the cytotoxicity at 10 µM is 3.04%. Turning to `Cc1nc(CN2CCc3ncnc(-c4cccnc4)c3CC2)cs1`, the cytotoxicity at 10 µM came to 7.51%. For `Cn1cnc2c1CCN(CC(=O)N(Cc1ccccc1F)C1CC1)C2` the value was 4.91%; for `Cn1ncc(CN2CCc3onc(-c4cccc(F)c4)c3C2)c1C1CC1`, 1.31%; for `O=S(=O)(c1ccccc1)N1CCC2(CCCN2Cc2ccccc2Cl)C1` (stereo unspecified), -74.5%.

(Values after ChEMBL document CHEMBL4513216, “Probing the Open Global Health Chemical Diversity Library for Multistage-Active Starting Points for Next-Generation Antimalarials” (ACS Infect Dis, 2020).)
